Test results as given in ChEMBL document CHEMBL1811845, “Modulation of GABAA-receptors by honokiol and derivatives: subtype selectivity and structure-activity relationship” (J Med Chem, 2011).

What was measured:
[1] = molecular target: GABA-A receptor; GABA-A site (alpha1/beta2 interface) (Homo sapiens) (UniProt P14867+P47870); assay: Modulation of GABA Aalpha1beta2 receptor expressed in Xenopus laevis oocytes assessed as potentiation of GABA-induced chloride current at holding potential -70 mV at 30 uM by two-microelectrode voltage clamp technique relative to GABA; assay type: cell-based; conditions: Oocyte
In short: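 Single-concentration screen at 30 μM on α1β2 receptors (cRNA 1:1) in Xenopus oocytes. Enhancement was (I(GABA+compound)/IGABA)−1. DMSO was matched in control and test solutions, maximum 0.3% in the bath.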

[2] = molecular target: Gamma-aminobutyric acid receptor subunit alpha-5/beta-2 (Homo sapiens) (UniProt P47870+P31644); assay: Modulation of GABA Aalpha5beta2 receptor expressed in Xenopus laevis oocytes assessed as potentiation of GABA-induced chloride current at holding potential -70 mV by two-microelectrode voltage clamp technique relative to GABA; assay type: cell-based; conditions: Oocyte
In short: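 Oocytes were injected with α1, α2, α3 or α5 plus β2 cRNA at a 1:1 ratio and stored at 18 °C in ND96, pH 7.4. Enhancement was (I(GABA+compound)/IGABA)−1, and concentration-response data were Hill-fitted for EC50 and nH. Matched DMSO was ≤0.3%.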

[3] = molecular target: T1, Gamma-aminobutyric acid receptor subunit alpha-2/beta-2 (Homo sapiens, UniProt P47869+P47870); assay: Modulation of GABA Aalpha2beta2 receptor expressed in Xenopus laevis oocytes assessed as potentiation of GABA-induced chloride current at holding potential -70 mV by two-microelectrode voltage clamp technique; assay type: cell-based, Oocyte
T1 sequence (P47870 whole entry): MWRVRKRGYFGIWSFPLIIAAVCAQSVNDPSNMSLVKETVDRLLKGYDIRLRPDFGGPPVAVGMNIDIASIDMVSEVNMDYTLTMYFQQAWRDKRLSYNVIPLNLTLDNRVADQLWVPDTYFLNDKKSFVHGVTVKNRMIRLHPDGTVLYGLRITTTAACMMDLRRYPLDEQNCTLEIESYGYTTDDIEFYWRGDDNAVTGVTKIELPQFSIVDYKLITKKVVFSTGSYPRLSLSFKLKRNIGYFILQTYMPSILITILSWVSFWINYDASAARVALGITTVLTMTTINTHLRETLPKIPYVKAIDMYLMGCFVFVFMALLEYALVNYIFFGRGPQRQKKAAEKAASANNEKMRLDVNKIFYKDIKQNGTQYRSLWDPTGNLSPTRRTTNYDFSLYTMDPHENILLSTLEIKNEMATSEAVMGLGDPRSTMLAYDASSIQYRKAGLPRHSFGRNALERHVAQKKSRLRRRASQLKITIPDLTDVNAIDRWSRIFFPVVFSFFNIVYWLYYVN
T1 sequence (P47869 whole entry): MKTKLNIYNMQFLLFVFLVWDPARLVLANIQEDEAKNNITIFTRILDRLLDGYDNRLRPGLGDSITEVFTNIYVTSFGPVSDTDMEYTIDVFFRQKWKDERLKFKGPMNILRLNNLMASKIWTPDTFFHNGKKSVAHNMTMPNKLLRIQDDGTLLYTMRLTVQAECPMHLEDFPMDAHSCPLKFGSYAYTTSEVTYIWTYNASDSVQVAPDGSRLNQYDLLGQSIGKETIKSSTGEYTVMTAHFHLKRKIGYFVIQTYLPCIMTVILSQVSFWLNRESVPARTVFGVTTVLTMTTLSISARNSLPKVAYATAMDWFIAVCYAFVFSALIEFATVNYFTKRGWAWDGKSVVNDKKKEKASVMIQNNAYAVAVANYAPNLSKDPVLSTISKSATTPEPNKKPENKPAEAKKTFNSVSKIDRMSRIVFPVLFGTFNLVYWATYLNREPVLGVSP
In short: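 Stage V–VI Xenopus oocytes, defolliculated with 2 mg/mL collagenase, injected with α(1, 2, 3 or 5) and β2 cRNAs mixed 1:1, then kept at 18 °C in ND96 (pH 7.4). Enhancement = I(GABA+compound)/IGABA − 1. Curves were Hill-fitted for EC50. Bath DMSO was at most 0.3%, matched in controls.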

[4] = molecular target: T2, GABA-A receptor alpha-1/beta-3 (Homo sapiens, UniProt P14867+P28472); assay: Modulation of GABA Aalpha1beta3 receptor expressed in Xenopus laevis oocytes assessed as potentiation of GABA-induced chloride current at holding potential -70 mV by two-microelectrode voltage clamp technique; assay type: cell-based, Oocyte
T2 sequence (P14867 whole entry): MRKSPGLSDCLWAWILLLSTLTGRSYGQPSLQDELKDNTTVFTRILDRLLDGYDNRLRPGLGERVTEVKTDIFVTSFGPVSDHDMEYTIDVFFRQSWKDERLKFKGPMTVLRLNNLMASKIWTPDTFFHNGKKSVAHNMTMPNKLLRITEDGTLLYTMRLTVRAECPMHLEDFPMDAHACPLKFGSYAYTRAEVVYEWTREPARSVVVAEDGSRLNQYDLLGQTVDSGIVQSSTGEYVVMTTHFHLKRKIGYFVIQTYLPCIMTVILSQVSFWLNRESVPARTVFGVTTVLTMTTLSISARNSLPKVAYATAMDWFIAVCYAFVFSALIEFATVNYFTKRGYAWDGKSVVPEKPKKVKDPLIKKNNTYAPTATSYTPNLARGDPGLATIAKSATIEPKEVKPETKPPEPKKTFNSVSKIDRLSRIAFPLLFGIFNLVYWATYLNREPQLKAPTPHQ
T2 sequence (P28472 whole entry): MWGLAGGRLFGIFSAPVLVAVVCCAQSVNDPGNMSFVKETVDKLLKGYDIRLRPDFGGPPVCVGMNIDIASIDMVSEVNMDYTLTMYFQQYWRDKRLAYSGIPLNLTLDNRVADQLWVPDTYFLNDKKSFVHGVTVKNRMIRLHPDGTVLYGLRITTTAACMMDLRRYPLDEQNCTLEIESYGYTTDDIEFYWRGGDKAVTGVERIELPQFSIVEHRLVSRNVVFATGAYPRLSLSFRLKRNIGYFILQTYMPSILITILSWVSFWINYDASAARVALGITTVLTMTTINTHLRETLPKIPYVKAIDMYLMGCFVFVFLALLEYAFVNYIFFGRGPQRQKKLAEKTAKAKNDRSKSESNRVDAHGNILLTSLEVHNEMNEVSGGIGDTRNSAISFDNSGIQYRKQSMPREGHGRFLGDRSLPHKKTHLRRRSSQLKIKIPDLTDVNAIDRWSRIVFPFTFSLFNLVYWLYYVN

Compound: C=CCc1ccc(O)c(-c2ccc(O)c(CC=C)c2)c1 [HONOKIOL]
- Activity [1]: 376%
- Smax [2]: 347%
- EC50 [3]: 46.4 µM
- EC50 [4]: 59.6 µM
